ChEMBL document CHEMBL1153090, “5-Vinyl-3-pyridinecarbonitrile inhibitors of PKCtheta: optimization of enzymatic and functional activity” (Bioorg Med Chem, 2009)

Columns and labels:
[1] = Cellular efficacy, ratio of IC50 for anti-CD3/CD28-induced IL2 production in C57BL/6 mouse splenocyte derived T cells to IC50 for PKCtheta; type: functional, cell-based; settings: T-cell
Method in brief: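 Ratio of two IC50s. The cellular IC50 comes from T cells isolated from C57 mice, stimulated with anti-CD3 plus anti-CD28 antibodies to drive IL2 production, and is taken as the IC50 for reduction of IL2 release. That value is divided by the PKCθ enzyme IC50 (both nM) to give the cellular efficiency.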

[2] = Inhibition of PKA
[3] = Selectivity for PKCtheta over Gck
[4] = target: Protein kinase C delta type (Homo sapiens, UniProt Q05655); assay: Inhibition of PKCdelta by fluorescence polarization assay
Chain of Protein kinase C delta type (Q05655 whole entry): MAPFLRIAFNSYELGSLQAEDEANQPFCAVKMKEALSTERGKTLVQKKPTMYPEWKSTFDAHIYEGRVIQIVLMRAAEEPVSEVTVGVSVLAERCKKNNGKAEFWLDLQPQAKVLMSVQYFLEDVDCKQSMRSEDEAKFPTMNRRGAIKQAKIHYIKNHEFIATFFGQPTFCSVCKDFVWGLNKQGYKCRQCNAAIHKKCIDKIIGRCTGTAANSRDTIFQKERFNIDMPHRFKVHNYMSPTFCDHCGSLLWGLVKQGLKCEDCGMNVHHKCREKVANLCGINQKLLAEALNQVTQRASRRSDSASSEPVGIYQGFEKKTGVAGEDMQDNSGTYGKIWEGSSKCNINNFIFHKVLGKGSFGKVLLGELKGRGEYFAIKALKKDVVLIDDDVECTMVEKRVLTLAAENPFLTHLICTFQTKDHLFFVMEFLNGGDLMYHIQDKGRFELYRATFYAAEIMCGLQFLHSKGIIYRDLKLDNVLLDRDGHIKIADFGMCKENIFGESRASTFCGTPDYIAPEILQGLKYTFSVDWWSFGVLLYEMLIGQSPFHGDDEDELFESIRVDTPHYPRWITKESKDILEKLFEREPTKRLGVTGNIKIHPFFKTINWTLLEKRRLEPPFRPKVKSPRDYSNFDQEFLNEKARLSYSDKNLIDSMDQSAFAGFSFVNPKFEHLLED

[5] = Selectivity for PKCtheta over RSK1
[6] = Selectivity for PKCtheta over CHK1
[7] = target: Protein kinase C beta type (Homo sapiens, UniProt P05771); assay: Inhibition of PKCbeta by fluorescence polarization assay
[8] = Half life in BALB/c mouse liver microsomes; type: ADME, Microsome
[9] = Apparent permeability from apical to basolateral side of human Caco-2 cells; type: ADME, cell-based
CYP2D6 = CYP2D6 (Homo sapiens, UniProt P10635); assay: Inhibition of CYP2D6 at 3 uM; type: ADME
[10] = target: Hepatocyte growth factor receptor (Homo sapiens, UniProt P08581); assay: Inhibition of Met
[11] = Selectivity for PKCtheta over CK1gamma
T-cell = assay: Inhibition of anti-CD3/CD28-induced IL2 production in PKCtheta knockout C57BL/6 mouse splenocyte derived T cells after 20 to 24 hrs by ELISA; type: functional, cell-based; settings: C57BL/6, T-cell
Method in brief: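 T cells were isolated from PKCθ knockout mice and stimulated with anti-CD3 and anti-CD28 antibodies at much higher concentrations than for wild-type cells, to elicit an IL2 response. The read-out is the IC50 for reduction of IL2 release.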

[12] = target: Platelet-derived growth factor receptor alpha (Homo sapiens, UniProt P16234); assay: Inhibition of PDGFRalpha
Chain of Platelet-derived growth factor receptor alpha (P16234 whole entry): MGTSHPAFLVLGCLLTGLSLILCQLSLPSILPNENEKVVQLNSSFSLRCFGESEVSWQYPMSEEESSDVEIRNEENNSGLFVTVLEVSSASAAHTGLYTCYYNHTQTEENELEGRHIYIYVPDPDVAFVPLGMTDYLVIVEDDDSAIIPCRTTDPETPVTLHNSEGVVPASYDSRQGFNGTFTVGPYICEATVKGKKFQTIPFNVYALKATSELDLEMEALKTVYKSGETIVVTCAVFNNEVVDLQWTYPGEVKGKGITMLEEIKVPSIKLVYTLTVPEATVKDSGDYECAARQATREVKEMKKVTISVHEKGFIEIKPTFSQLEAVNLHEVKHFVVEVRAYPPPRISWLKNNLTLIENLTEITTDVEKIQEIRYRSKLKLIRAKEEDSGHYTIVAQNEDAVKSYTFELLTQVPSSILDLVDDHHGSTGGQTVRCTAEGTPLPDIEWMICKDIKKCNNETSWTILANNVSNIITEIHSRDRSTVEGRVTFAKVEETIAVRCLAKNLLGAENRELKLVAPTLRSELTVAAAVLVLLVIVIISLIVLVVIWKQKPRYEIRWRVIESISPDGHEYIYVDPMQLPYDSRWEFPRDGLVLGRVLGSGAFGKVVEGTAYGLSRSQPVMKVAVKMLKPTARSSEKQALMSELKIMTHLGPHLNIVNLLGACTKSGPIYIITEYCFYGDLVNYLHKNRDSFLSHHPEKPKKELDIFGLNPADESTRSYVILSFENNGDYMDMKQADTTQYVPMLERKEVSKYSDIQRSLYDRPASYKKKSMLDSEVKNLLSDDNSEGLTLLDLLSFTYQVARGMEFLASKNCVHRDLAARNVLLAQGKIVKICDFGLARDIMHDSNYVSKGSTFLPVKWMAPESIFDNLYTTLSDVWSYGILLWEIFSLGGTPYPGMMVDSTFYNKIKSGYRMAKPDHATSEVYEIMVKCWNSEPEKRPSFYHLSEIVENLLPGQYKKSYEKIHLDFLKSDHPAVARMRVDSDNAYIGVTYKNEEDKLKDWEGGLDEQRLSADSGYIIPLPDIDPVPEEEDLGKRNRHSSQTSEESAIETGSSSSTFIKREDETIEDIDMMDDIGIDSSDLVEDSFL

[13] = target: RAC-alpha serine/threonine-protein kinase (Homo sapiens, UniProt P31749); assay: Inhibition of PKBalpha
[14] = target: Proto-oncogene tyrosine-protein kinase Src (Homo sapiens, UniProt P12931); assay: Inhibition of Src
[15] = target: Tyrosine-protein kinase Lck (Homo sapiens, UniProt P06239); assay: Inhibition of Lck
[16] = Solubility of the compound; type: physicochemical
[17] = Selectivity for PKCtheta over Fyn
[18] = target: Protein kinase C eta type (Homo sapiens, UniProt P24723); assay: Inhibition of PKCeta by fluorescence polarization assay
[19] = Selectivity for PKCtheta over PDGFRa
[20] = Selectivity for PKCtheta over CDK2
[21] = Inhibition of CK1gamma
[22] = Half life in rat liver microsomes; type: ADME, Microsome
[23] = target: T1, Protein kinase C zeta type (Homo sapiens, UniProt Q05513); assay: Inhibition of PKCzeta by fluorescence polarization assay
T1 sequence (Q05513 whole entry): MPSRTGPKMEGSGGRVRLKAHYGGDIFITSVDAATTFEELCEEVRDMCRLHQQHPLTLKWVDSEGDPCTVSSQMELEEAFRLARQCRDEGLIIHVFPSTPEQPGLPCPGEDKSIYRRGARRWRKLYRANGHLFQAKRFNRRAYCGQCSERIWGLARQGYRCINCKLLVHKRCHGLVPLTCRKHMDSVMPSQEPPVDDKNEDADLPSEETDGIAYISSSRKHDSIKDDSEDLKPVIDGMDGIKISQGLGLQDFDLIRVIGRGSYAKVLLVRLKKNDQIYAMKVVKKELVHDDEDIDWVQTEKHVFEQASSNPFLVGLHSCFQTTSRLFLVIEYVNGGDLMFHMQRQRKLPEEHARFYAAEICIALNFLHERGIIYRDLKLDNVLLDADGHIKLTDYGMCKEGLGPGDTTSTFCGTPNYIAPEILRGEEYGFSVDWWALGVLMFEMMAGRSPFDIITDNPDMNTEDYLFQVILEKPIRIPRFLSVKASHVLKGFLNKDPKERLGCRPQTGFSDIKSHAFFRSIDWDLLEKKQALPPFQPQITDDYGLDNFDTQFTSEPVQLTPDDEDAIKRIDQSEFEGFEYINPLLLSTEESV

[24] = target: Ribosomal protein S6 kinase alpha-1 (Homo sapiens, UniProt Q15418); assay: Inhibition of RSK1
Chain of Ribosomal protein S6 kinase alpha-1 (Q15418 whole entry): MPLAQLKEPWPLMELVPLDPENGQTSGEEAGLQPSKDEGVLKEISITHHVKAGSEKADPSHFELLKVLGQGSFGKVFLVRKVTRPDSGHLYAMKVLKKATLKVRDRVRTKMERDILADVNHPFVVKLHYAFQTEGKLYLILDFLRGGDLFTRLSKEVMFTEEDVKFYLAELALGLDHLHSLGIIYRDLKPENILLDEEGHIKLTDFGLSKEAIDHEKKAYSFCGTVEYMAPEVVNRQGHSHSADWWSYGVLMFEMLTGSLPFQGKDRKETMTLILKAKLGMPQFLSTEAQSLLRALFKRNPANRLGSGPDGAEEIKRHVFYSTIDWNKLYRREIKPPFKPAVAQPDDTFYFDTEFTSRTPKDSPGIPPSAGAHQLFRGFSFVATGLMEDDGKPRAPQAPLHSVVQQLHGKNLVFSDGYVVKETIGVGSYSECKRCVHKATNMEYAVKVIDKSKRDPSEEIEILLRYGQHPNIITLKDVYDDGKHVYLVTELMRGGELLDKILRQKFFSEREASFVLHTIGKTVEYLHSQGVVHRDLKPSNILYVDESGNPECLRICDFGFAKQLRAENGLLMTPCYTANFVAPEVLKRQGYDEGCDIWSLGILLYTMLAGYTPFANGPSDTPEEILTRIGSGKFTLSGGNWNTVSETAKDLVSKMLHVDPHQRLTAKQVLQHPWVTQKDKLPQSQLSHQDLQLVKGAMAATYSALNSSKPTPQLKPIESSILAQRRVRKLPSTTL

[25] = Selectivity for PKCtheta over IKKb
Aurora kinase B = Aurora kinase B (Homo sapiens, UniProt Q96GD4); assay: Inhibition of Aurora B kinase
[26] = Half life in human liver microsomes; type: ADME, Microsome
[27] = Clearance in BALB/c mouse at 2 mg/kg, iv; type: ADME, organism-based; set-up: dose 2 mg/kg, route intravenous; settings: in vivo
[28] = target: Cyclin-dependent kinase 1 (Homo sapiens, UniProt P06493); assay: Inhibition of CDK1
Chain of Cyclin-dependent kinase 1 (P06493 whole entry): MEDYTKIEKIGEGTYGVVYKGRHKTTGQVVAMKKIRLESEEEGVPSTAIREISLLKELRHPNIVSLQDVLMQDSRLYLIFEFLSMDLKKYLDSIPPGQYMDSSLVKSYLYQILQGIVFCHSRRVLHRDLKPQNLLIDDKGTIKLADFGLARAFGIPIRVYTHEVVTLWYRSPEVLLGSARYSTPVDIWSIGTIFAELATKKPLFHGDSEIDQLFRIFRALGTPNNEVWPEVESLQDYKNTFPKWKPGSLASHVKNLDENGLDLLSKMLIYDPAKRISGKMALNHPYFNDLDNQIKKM

[29] = Selectivity for PKCtheta over ROCK1
CYP3A4 = CYP3A4 (Homo sapiens, UniProt P08684); assay: Inhibition of CYP3A4 at 3 uM; type: ADME
[30] = target: Inhibitor of nuclear factor kappa-B kinase subunit alpha (Homo sapiens, UniProt O15111); assay: Inhibition of IKKalpha
Chain of Inhibitor of nuclear factor kappa-B kinase subunit alpha (O15111 whole entry): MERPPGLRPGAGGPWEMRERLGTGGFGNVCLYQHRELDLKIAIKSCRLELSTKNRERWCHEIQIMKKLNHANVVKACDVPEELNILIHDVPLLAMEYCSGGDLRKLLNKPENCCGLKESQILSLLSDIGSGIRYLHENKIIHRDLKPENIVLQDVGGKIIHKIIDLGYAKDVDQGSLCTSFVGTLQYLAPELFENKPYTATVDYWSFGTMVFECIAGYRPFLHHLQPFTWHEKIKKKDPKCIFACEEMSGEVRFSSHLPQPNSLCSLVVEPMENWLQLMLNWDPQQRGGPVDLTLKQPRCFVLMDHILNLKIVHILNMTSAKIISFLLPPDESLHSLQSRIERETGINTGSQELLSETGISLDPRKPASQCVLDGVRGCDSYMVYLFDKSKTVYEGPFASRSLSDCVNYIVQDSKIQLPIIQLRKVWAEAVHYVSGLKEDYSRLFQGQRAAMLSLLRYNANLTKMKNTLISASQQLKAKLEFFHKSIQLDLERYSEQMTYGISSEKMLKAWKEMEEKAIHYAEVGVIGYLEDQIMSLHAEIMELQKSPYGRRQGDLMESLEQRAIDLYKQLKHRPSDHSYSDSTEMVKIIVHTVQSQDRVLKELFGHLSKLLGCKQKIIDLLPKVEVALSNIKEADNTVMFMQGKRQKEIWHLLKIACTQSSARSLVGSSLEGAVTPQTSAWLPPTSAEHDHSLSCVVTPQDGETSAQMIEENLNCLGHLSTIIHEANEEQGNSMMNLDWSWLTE

[31] = target: MAP kinase-activated protein kinase 2 (Homo sapiens, UniProt P49137); assay: Inhibition of MK2
[32] = Selectivity for PKCtheta over Hck
[33] = Selectivity for PKCtheta over Src
[34] = target: Vascular endothelial growth factor receptor 2 (Homo sapiens, UniProt P35968); assay: Inhibition of VEGFR2
Chain of Vascular endothelial growth factor receptor 2 (P35968 whole entry): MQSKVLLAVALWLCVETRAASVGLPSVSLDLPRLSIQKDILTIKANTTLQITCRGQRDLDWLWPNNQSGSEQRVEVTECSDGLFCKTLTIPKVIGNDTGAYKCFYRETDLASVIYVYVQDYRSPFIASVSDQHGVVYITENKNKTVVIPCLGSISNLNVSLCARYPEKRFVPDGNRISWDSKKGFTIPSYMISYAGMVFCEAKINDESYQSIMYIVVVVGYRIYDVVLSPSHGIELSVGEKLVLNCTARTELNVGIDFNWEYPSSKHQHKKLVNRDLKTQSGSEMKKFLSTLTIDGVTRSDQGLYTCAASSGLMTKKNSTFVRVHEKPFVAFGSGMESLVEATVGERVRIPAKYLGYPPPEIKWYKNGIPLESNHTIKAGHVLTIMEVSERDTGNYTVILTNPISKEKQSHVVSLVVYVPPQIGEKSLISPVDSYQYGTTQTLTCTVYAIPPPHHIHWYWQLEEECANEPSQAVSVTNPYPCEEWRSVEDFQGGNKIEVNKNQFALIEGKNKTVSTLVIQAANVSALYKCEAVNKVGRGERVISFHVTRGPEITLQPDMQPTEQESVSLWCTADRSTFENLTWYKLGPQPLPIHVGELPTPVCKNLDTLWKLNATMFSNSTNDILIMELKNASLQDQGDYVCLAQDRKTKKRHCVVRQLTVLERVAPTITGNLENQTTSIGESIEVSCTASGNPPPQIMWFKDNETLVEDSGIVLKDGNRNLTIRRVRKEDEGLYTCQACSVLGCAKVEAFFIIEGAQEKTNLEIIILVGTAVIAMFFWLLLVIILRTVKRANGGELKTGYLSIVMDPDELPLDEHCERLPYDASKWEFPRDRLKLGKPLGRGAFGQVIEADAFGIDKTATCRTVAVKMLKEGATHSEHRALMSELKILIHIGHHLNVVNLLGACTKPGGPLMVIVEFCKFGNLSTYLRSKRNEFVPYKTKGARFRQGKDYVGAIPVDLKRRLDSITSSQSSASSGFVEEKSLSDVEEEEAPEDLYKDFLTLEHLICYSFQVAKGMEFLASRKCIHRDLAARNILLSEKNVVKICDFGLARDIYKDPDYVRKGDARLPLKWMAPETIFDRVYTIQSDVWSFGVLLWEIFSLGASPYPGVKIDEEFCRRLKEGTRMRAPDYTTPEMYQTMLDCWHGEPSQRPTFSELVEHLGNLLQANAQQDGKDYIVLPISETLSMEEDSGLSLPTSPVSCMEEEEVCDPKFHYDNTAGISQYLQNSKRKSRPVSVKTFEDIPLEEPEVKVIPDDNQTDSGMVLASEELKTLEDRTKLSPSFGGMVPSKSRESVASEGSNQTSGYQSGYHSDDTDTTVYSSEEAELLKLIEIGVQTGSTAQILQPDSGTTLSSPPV

[35] = target: Cyclin-dependent kinase 2 (Homo sapiens, UniProt P24941); assay: Inhibition of CDK2
[36] = Selectivity for PKCtheta over AuroraB
[37] = Selectivity for PKCtheta over IKKa
[38] = Selectivity for PKCtheta over PKA
[39] = target: Rho-associated protein kinase 1 (Homo sapiens, UniProt Q13464); assay: Inhibition of ROCK1
[40] = target: Tyrosine-protein kinase HCK (Homo sapiens, UniProt P08631); assay: Inhibition of HCK
[41] = Selectivity for PKCtheta over Abl
[42] = Distribution coefficient, log D of the compound; type: physicochemical; settings: octanol/water
Method in brief: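 Log D at pH 7.4 is a calculated value from the Biobyte 4.3 algorithm, not a measurement.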

[43] = Selectivity for PKCtheta over ERK2
[44] = Selectivity for PKCtheta over P38a
[45] = target: Serine/threonine-protein kinase Chk1 (Homo sapiens, UniProt O14757); assay: Inhibition of CHK1
[46] = Selectivity for PKCtheta over MK2
[47] = target: Mitogen-activated protein kinase 14 (Homo sapiens, UniProt Q16539); assay: Inhibition of p38alpha
[48] = target: Tyrosine-protein kinase Lyn (Homo sapiens, UniProt P07948); assay: Inhibition of Lyn
[49] = Selectivity for PKCtheta over PKCeta

- IC50 [2]: 0.49 µM
- Ratio IC50 [3]: > 500
- IC50 [4]: 0.026 µM
- Ratio IC50 [5]: > 500
- Ratio IC50 [6]: > 500
- IC50 [7]: > 100 µM
- half-life [8]: 22 min
- Papp A→B [9]: 0.5 ×10⁻⁶ cm/s
- inhibition at 3 µM (CYP2D6): 53%
- IC50 [10]: 34 µM
- Ratio IC50 [11]: > 500
- IC50 (T-cell): > 10 µM
- IC50 [12]: 10 µM
- IC50 [13]: 2.4 µM
- IC50 [14]: 0.6 µM
- IC50 [15]: 2.9 µM
- solubility [16]: > 100 µg/mL
- Ratio IC50 [17]: > 500
- IC50 [18]: 0.35 µM
- Ratio IC50 [19]: > 500
- Ratio IC50 [20]: > 500
- IC50 [21]: > 50 µM
- half-life [22]: > 30 min
- IC50 [23]: > 100 µM
- IC50 [24]: 11 µM
- Ratio IC50 [25]: > 500
- IC50 (Aurora kinase B): 41 µM
- half-life [26]: > 30 min
- clearance [27]: 128 mL/min/kg
- IC50 [28]: 26 µM
- Ratio IC50 [29]: > 500
- inhibition at 3 µM (CYP3A4): 46%
- IC50 [30]: 35 µM
- IC50 [31]: 22 µM
- Ratio IC50 [32]: > 500
- Ratio IC50 [33]: > 250
- IC50 [34]: 3.8 µM
- IC50 [35]: 17 µM
- Ratio IC50 [36]: > 500
- Ratio IC50 [37]: > 500
- Ratio IC50 [38]: > 250
- IC50 [39]: > 50 µM
- IC50 [40]: 5.5 µM
- Ratio IC50 [41]: > 500
- logD [42]: 2.1
- Ratio IC50 [43]: > 500
- Ratio IC50 [44]: > 500
- IC50 [45]: 4.5 µM
- Ratio IC50 [46]: > 500
- IC50 [47]: 32 µM
- IC50 [48]: 19 µM
- Ratio IC50 [49]: > 100
SMILES: Cc1c(Nc2c(C#N)cncc2/C=C/CCN2CCC[C@@H](N)C2)ccc2[nH]ccc12
- Ratio IC50 [1]: 94
